Test results taken from publication PMC6511231 (Cell reports, 2018).

Columns and labels:
[1] = target: human LIN28ΔF73A (Homo sapiens, UniProt Q9H9Z2, F73A); experiment: Competition / dose-response fluorescence polarization assay with LIN28ΔF73A; type: binding; settings: preE-let-7f, preE-let-7a, preE-let-7d, preE-let-7g
Method in brief: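 Recombinant human LIN28ΔF73A (150 nM in the screening master mix; set at the FP-titration Kd for competition) was mixed with 2 nM FAM-labelled preE-let-7 probe (let-7f, -7a, -7d or -7g) in buffer M (100 mM NaCl, 20 mM Tris-HCl pH 7.0, 5 mM MgCl2, 10% glycerol, 5 mM DTT, 0.1% NP-40). Test compound was dispensed at 12 concentrations, 50 μM–20 nM. IC50 came from a 1:1 inhibition fit; each assay was run at least twice.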

[2] = target: T1, mouse LIN28Δ, mouse TUT4 and pre-let-7g (Mus musculus, UniProt Q8K3Y3); experiment: LIN28-mediated let-7 oligouridylation assay; type: biochemical; settings: 40 μM compound, 37°C, denaturing PAGE
T1 sequence (Q8K3Y3 16-184): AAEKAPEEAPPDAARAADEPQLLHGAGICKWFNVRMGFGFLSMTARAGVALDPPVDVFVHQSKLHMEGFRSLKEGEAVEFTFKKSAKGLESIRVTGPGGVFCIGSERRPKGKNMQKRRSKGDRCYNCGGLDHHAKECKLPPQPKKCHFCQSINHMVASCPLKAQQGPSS
T1 sequence (B2RX14 230-1424 partner): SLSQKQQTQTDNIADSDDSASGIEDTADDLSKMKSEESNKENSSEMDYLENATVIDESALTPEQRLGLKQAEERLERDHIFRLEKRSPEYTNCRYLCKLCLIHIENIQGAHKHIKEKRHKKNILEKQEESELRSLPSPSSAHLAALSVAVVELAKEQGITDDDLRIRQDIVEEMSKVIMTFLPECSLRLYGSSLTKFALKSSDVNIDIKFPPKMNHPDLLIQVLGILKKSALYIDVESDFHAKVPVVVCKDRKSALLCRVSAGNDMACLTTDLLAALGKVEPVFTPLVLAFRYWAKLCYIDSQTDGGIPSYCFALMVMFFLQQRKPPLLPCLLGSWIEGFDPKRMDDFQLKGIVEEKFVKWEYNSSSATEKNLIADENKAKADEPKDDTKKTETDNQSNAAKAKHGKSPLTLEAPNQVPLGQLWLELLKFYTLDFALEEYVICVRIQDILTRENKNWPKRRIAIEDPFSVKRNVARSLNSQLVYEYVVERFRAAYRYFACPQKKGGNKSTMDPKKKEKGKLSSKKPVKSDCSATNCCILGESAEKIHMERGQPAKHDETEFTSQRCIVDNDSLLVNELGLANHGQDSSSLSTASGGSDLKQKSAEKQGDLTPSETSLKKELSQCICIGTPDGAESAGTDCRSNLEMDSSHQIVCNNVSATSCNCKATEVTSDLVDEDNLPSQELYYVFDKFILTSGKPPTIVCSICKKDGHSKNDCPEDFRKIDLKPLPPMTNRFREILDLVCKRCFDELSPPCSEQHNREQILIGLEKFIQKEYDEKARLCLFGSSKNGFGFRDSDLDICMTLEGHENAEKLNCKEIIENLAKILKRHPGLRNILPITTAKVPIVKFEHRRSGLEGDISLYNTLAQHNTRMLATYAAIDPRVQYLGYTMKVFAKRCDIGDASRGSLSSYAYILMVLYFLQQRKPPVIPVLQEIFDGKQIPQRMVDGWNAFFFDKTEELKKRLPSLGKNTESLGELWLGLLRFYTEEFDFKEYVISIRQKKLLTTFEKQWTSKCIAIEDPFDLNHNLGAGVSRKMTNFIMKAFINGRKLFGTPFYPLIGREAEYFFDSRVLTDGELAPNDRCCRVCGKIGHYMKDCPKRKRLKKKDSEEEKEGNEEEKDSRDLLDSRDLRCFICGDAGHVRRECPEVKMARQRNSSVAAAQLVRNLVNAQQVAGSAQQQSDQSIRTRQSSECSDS
Method in brief: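 Mouse LIN28A, mouse TUT4 (230–1424) and in vitro-transcribed, T4 PNK-radiolabelled pre-let-7g were incubated with test compound (40 μM screen; 80 μM follow-up) for 40 min at 37°C. Buffer: 20 mM Tris 7.5, 5% glycerol, 6 mM MgCl2, 6 mM DTT, 50 μM ZnCl2, 40 mM KCl, 200 μM UTP. Reactions were stopped with EDTA/SDS/proteinase K (50°C, 30 min) and run on denaturing PAGE. RNA and DMSO served as controls.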

[3] = target: human LIN28Δ:preE-let-7f complex (Homo sapiens, UniProt Q9H9Z2); experiment: Differential scanning fluorimetry; type: binding; settings: SYPRO Orange; 63°C without compound
[4] = system: HeLaLIN28B; experiment: let-7-sensitive dual luciferase reporter assay, HeLaLIN28B; type: cell-based, human; settings: LI71 50–100 μM, 48 hr
Method in brief: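 HeLa clone stably expressing N-FLAG-LIN28B at low level, from retroviral transduction, puromycin selection and single-cell sorting. Cells were lentivirally transduced with the let-7 dual luciferase sensor: LTR-driven Renilla with eight let-7 sites in the 3′ UTR plus HSV-TK firefly control, as a G418-selected polyclonal pool. Cells received test compound or DMSO vehicle, then were lysed for dual luciferase readout normalised to blank samples.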

[5] = system: HeLa control cells expressing GFP and not LIN28; experiment: let-7-sensitive dual luciferase reporter assay, GFP control cells; type: cell-based, human; settings: up to 100 μM
Method in brief: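 HeLa cells were retrovirally transduced with FLAG-GFP (or LIN28) cDNA, puromycin-selected and single-cell cloned. They were then lentivirally given an 8×let-7-site Renilla/HSV-TK firefly cassette and selected with G418 as polyclonal populations. Cells were exposed to up to 100 μM test compound, lysed, and read for dual luciferase with firefly as internal control. Values were normalised to blanks.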

[6] = system: apoptosis; experiment: Annexin V flow cytometry; type: cell-based; settings: 100 μM, 48 hr
Method in brief: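 Cells exposed to 100 μM test compound or vehicle for 48 hr, then harvested and stained with APC-conjugated annexin V following the kit protocol before flow cytometry.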

[7] = system: DKO+A mESCs; experiment: qPCR of let-7 species in DKO+A mESCs; type: cell-based, mouse; settings: 100 μM, 48 hr, LIF/2i culture, vs vehicle
Method in brief: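 K562 leukaemia cells, or DKO+A mESCs (Lin28a/Lin28b double-knockout re-expressing wild-type LIN28A, in LIF/2i), were treated 48 hr with 100 μM test compound or vehicle. Total RNA was isolated with TRIzol and cDNA made with the miScript system. Mature and precursor microRNAs were quantified with specific primer assays relative to U6; n = 6 over two independent experiments.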

[8] = Cellular toxicity; type: cell-based; settings: high micromolar concentrations

Chain of human LIN28Δ:preE-let-7f complex (Q9H9Z2 16-187, stated change not applied, one chain of several): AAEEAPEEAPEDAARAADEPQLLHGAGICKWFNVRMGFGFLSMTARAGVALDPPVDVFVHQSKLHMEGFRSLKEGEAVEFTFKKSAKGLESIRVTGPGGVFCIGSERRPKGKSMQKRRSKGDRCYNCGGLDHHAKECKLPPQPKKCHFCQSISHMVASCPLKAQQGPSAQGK
Chain of human LIN28ΔF73A (Q9H9Z2 16-187 F73A): as the sequence (Q9H9Z2 16-187, stated change not applied, one chain of several) above, with F58A counted along it

In the case of `CCOc1cccc2c1N[C@@H](c1ccc(C(=O)O)cc1)[C@H]1CC=C[C@@H]21` [LI71], the “IC50s with four let-7 pre-elements” value [1] is reported as “all within the low micromolar range”, the “Inhibition of LIN28-mediated oligouridylation” value [2] is reported as “completely inhibited” and the “Melting temperature of LIN28Δ:preE-let-7f complex with compound” value [3] is reported as 60 °C. For the same compound, the “Relative Renilla luciferase activity” value [4] was “significantly reduce the relative Renilla luciferase activity”, the “Relative Renilla luciferase activity” value [5] was “did not show an effect” and the Apoptosis [6] was “did not increase apoptosis”. The “Mature let-7 species” value [7] was “increased levels of mature let-7 species” and the Cellular toxicity [8] was “low cellular toxicity”.
